Tested on: Fibroblast
Assay: Multiplex assay against human fibroblast
Format: toxicity, cell-based
Procedure, shortened: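 Live cells were stained at seeding with Hoechst33342, BioTracker Green Microtubule Cytoskeleton Dye, MitoTracker Red and Annexin V Alexa Fluor 680, then imaged on a CQ1 microscope at 37°C and 5% CO2 after compound addition. CellPathfinder machine-learning gating split cells into Hoechst high-intensity objects or normal cells. Normal cells were split into healthy, pyknosed or fragmented nuclei, and pyknosed cells into mitotic or apoptotic. Tubulin, mitochondrial-mass and membrane-permeability phenotypes are per cents of healthy-nucleus cells.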

[1] = 12 h, 1 µM, compound concentration 1 uM, replicate 1
[2] = 12 h, 1 µM, compound concentration 1 uM, replicate 2
[3] = 12 h, 10 µM, compound concentration 10 uM, replicate 1
[4] = 12 h, 10 µM, compound concentration 10 uM, replicate 2
[5] = 24 h, 1 µM, compound concentration 1 uM, replicate 1
[6] = 24 h, 1 µM, compound concentration 1 uM, replicate 2
[7] = 24 h, 10 µM, compound concentration 10 uM, replicate 1
[8] = 24 h, 10 µM, compound concentration 10 uM, replicate 2
[9] = 48 h, 1 µM, compound concentration 1 uM, replicate 1
[10] = 48 h, 1 µM, compound concentration 1 uM, replicate 2
[11] = 48 h, 10 µM, compound concentration 10 uM, replicate 1
[12] = 48 h, 10 µM, compound concentration 10 uM, replicate 2

COc1c(C)cc(NC(=O)c2nn(Cc3ccc(F)cc3)c3c2CN(C(=O)c2ccc[nH]2)C[C@]3(C)C(N)=O)cc1C
Population Apoptotic (%) [1]: 42%
Population Fragmented Nuclei (%) [1]: 21%
Population Healthy Nuclei (%) [1]: 58%
Population Hoechst High Intensity Objects (%) [1]: 2%
Population Membrane Permeable-Phenotype (%) [1]: 1%
Population Mitochondria Different-Phenotype (%) [1]: 18%
Population Mitotic Cells (%) [1]: 57%
Population Normal (%) [1]: 97%
Population Pyknosed Nuclei (%) [1]: 20%
Population Tubulin-Different-Phenotype (%) [1]: 64%
Total Cell Count [1]: 95
Population Apoptotic (%) [2]: 46%
Population Fragmented Nuclei (%) [2]: 16%
Population Healthy Nuclei (%) [2]: 51%
Population Hoechst High Intensity Objects (%) [2]: 3%
Population Membrane Permeable-Phenotype (%) [2]: 6%
Population Mitochondria Different-Phenotype (%) [2]: 11%
Population Mitotic Cells (%) [2]: 53%
Population Normal (%) [2]: 96%
Population Pyknosed Nuclei (%) [2]: 31%
Population Tubulin-Different-Phenotype (%) [2]: 72%
Total Cell Count [2]: 86
Population Apoptotic (%) [3]: 47%
Population Fragmented Nuclei (%) [3]: 12%
Population Healthy Nuclei (%) [3]: 58%
Population Hoechst High Intensity Objects (%) [3]: 1%
Population Membrane Permeable-Phenotype (%) [3]: 0%
Population Mitochondria Different-Phenotype (%) [3]: 25%
Population Mitotic Cells (%) [3]: 52%
Population Normal (%) [3]: 98%
Population Pyknosed Nuclei (%) [3]: 29%
Population Tubulin-Different-Phenotype (%) [3]: 90%
Total Cell Count [3]: 166
Population Apoptotic (%) [4]: 52%
Population Fragmented Nuclei (%) [4]: 29%
Population Healthy Nuclei (%) [4]: 38%
Population Hoechst High Intensity Objects (%) [4]: 2%
Population Membrane Permeable-Phenotype (%) [4]: 6%
Population Mitochondria Different-Phenotype (%) [4]: 30%
Population Mitotic Cells (%) [4]: 47%
Population Normal (%) [4]: 97%
Population Pyknosed Nuclei (%) [4]: 32%
Total Cell Count [4]: 115
Population Apoptotic (%) [5]: 66%
Population Fragmented Nuclei (%) [5]: 25%
Population Healthy Nuclei (%) [5]: 61%
Population Hoechst High Intensity Objects (%) [5]: 3%
Population Membrane Permeable-Phenotype (%) [5]: 1%
Population Mitochondria Different-Phenotype (%) [5]: 17%
Population Mitotic Cells (%) [5]: 33%
Population Normal (%) [5]: 96%
Population Pyknosed Nuclei (%) [5]: 12%
Population Tubulin-Different-Phenotype (%) [5]: 45%
Total Cell Count [5]: 96
Population Apoptotic (%) [6]: 48%
Population Fragmented Nuclei (%) [6]: 31%
Population Healthy Nuclei (%) [6]: 38%
Population Hoechst High Intensity Objects (%) [6]: 6%
Population Membrane Permeable-Phenotype (%) [6]: 8%
Population Mitotic Cells (%) [6]: 51%
Population Normal (%) [6]: 93%
Population Pyknosed Nuclei (%) [6]: 30%
Population Tubulin-Different-Phenotype (%) [6]: 67%
Total Cell Count [6]: 95
Population Apoptotic (%) [7]: 65%
Population Fragmented Nuclei (%) [7]: 14%
Population Healthy Nuclei (%) [7]: 64%
Population Hoechst High Intensity Objects (%) [7]: 3%
Population Membrane Permeable-Phenotype (%) [7]: 0%
Population Mitochondria Different-Phenotype (%) [7]: 47%
Population Mitotic Cells (%) [7]: 34%
Population Normal (%) [7]: 96%
Population Pyknosed Nuclei (%) [7]: 20%
Population Tubulin-Different-Phenotype (%) [7]: 90%
Total Cell Count [7]: 159
Population Apoptotic (%) [8]: 43%
Population Fragmented Nuclei (%) [8]: 30%
Population Healthy Nuclei (%) [8]: 47%
Population Hoechst High Intensity Objects (%) [8]: 4%
Population Membrane Permeable-Phenotype (%) [8]: 8%
Population Mitochondria Different-Phenotype (%) [8]: 26%
Population Mitotic Cells (%) [8]: 56%
Population Normal (%) [8]: 95%
Population Pyknosed Nuclei (%) [8]: 21%
Population Tubulin-Different-Phenotype (%) [8]: 82%
Total Cell Count [8]: 110
Population Apoptotic (%) [9]: 87%
Population Fragmented Nuclei (%) [9]: 29%
Population Healthy Nuclei (%) [9]: 61%
Population Hoechst High Intensity Objects (%) [9]: 7%
Population Membrane Permeable-Phenotype (%) [9]: 0%
Population Mitochondria Different-Phenotype (%) [9]: 10%
Population Mitotic Cells (%) [9]: 12%
Population Normal (%) [9]: 92%
Population Pyknosed Nuclei (%) [9]: 8%
Population Tubulin-Different-Phenotype (%) [9]: 45%
Total Cell Count [9]: 99
Population Apoptotic (%) [10]: 70%
Population Fragmented Nuclei (%) [10]: 34%
Population Healthy Nuclei (%) [10]: 45%
Population Hoechst High Intensity Objects (%) [10]: 5%
Population Membrane Permeable-Phenotype (%) [10]: 10%
Population Mitotic Cells (%) [10]: 29%
Population Normal (%) [10]: 94%
Population Pyknosed Nuclei (%) [10]: 19%
Population Tubulin-Different-Phenotype (%) [10]: 69%
Total Cell Count [10]: 91
Population Apoptotic (%) [11]: 60%
Population Fragmented Nuclei (%) [11]: 22%
Population Healthy Nuclei (%) [11]: 60%
Population Hoechst High Intensity Objects (%) [11]: 4%
Population Membrane Permeable-Phenotype (%) [11]: 0%
Population Mitochondria Different-Phenotype (%) [11]: 54%
Population Mitotic Cells (%) [11]: 39%
Population Normal (%) [11]: 95%
Population Pyknosed Nuclei (%) [11]: 17%
Population Tubulin-Different-Phenotype (%) [11]: 92%
Total Cell Count [11]: 166
Population Apoptotic (%) [12]: 77%
Population Fragmented Nuclei (%) [12]: 41%
Population Healthy Nuclei (%) [12]: 51%
Population Hoechst High Intensity Objects (%) [12]: 2%
Population Membrane Permeable-Phenotype (%) [12]: 3%
Population Mitochondria Different-Phenotype (%) [12]: 16%
Population Mitotic Cells (%) [12]: 22%
Population Normal (%) [12]: 97%
Population Pyknosed Nuclei (%) [12]: 7%
Population Tubulin-Different-Phenotype (%) [12]: 75%
Total Cell Count [12]: 122
